Measurements from article PMC9660540 (Clinical Cancer Research, 2022).

Assay: Causally related adverse events, phase Ia/Ib study in patients with solid tumors
Format: in vivo, human
Procedure, shortened: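 Expansion cohorts received nanosuspension at 100 mg once daily. The safety set was all patients given ≥1 dose, classified by the treatment actually received. Treatment was delayed or reduced for grade ≥3 or clinically significant nonhematologic toxicity.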

Question: For Cc1cc(-c2nnc(N)nc2-c2ccc(F)cc2)cc(Cl)n1 [AZD4635], which “≥Grade 3 causally related AE” value (Other IO-naïve) is on record?
Answer: 5 (26.3) n (%)

Question: What about the “Causally related AE grade ≥3: ALT increased” value (Other Post-IO) of the same molecule?
Answer: 0 n (%)

Question: What about the “Causally related AE grade ≥3: Abdominal pain” value (Other Post-IO) of the same molecule?
Answer: 0 n (%)

Question: What about the “Causally related AE grade ≥3: Anemia” value (Other Post-IO) of the same molecule?
Answer: 1 (4.8) n (%)

Question: And the “Causally related AE grade ≥3: Arthralgia” value (Other Post-IO)?
Answer: 0 n (%)

Question: And the “Causally related AE grade ≥3: Blood creatinine increased” value (Other Post-IO)?
Answer: 0 n (%)

Question: What about the “Causally related AE grade ≥3: CRP increased” value (Other Post-IO) of the same molecule?
Answer: 0 n (%)

Question: What about the “Causally related AE grade ≥3: Dermatitis psoriasiform” value (Other Post-IO) of the same molecule?
Answer: 0 n (%)

Question: What about the “Causally related AE grade ≥3: Diarrhea” value (Other Post-IO) of the same molecule?
Answer: 0 n (%)

Question: And the “Causally related AE grade ≥3: Dizziness” value (Other Post-IO)?
Answer: 0 n (%)

Question: What about the “Causally related AE grade ≥3: Dyspnea” value (Other Post-IO) of the same molecule?
Answer: 1 (4.8) n (%)

Question: What about the “Causally related AE grade ≥3: Fatigue” value (Other Post-IO) of the same molecule?
Answer: 1 (4.8) n (%)

Question: What about the “Causally related AE grade ≥3: Headache” value (Other Post-IO) of the same molecule?
Answer: 0 n (%)

Question: And the “Causally related AE grade ≥3: Hyperglycemia” value (Other Post-IO)?
Answer: 0 n (%)

Question: And the “Causally related AE grade ≥3: Hypertension” value (Other Post-IO)?
Answer: 0 n (%)

Question: What about the “Causally related AE grade ≥3: Hypophosphatemia” value (Other Post-IO) of the same molecule?
Answer: 0 n (%)

Question: And the “Causally related AE grade ≥3: Insomnia” value (Other Post-IO)?
Answer: 0 n (%)

Question: And the “Causally related AE grade ≥3: Lipase increased” value (Other Post-IO)?
Answer: 0 n (%)

Question: What about the “Causally related AE grade ≥3: Lymphocyte count decreased” value (Other Post-IO) of the same molecule?
Answer: 1 (4.8) n (%)

Question: What about the “Causally related AE grade ≥3: Myositis” value (Other Post-IO) of the same molecule?
Answer: 0 n (%)

Question: And the “Causally related AE grade ≥3: Nausea” value (Other Post-IO)?
Answer: 0 n (%)

Question: And the “Causally related AE grade ≥3: Neutrophil count decreased” value (Other Post-IO)?
Answer: 0 n (%)

Question: And the “Causally related AE grade ≥3: Obliterative bronchiolitis” value (Other Post-IO)?
Answer: 0 n (%)

Question: What about the “Causally related AE grade ≥3: Rash” value (Other Post-IO) of the same molecule?
Answer: 0 n (%)

Question: And the “Causally related AE grade ≥3: Sudden death” value (Other Post-IO)?
Answer: 0 n (%)

Question: And the “Causally related AE grade ≥3: Type I diabetes mellitus” value (Other Post-IO)?
Answer: 0 n (%)

Question: What about the “Causally related AE grade ≥3: Vomiting” value (Other Post-IO) of the same molecule?
Answer: 0 n (%)

Question: And the “≥Grade 3 causally related AE” value (Other Post-IO)?
Answer: 1 (4.8) n (%)

Question: And the “Causally related AE grade ≥3: ALT increased” value (Total)?
Answer: 0 n (%)

Question: What about the “Causally related AE grade ≥3: Abdominal pain” value (Total) of the same molecule?
Answer: 2 (1.4) n (%)

Question: And the “Causally related AE grade ≥3: Anemia” value (Total)?
Answer: 4 (2.7) n (%)

Question: And the “Causally related AE grade ≥3: Arthralgia” value (Total)?
Answer: 1 (0.7) n (%)

Question: And the “Causally related AE grade ≥3: Blood creatinine increased” value (Total)?
Answer: 0 n (%)

Question: What about the “Causally related AE grade ≥3: CRP increased” value (Total) of the same molecule?
Answer: 1 (0.7) n (%)

Question: What about the “Causally related AE grade ≥3: Dermatitis psoriasiform” value (Total) of the same molecule?
Answer: 0 n (%)

Question: What about the “Causally related AE grade ≥3: Diarrhea” value (Total) of the same molecule?
Answer: 1 (0.7) n (%)

Question: What about the “Causally related AE grade ≥3: Dizziness” value (Total) of the same molecule?
Answer: 0 n (%)

Question: And the “Causally related AE grade ≥3: Dyspnea” value (Total)?
Answer: 1 (0.7) n (%)

Question: What about the “Causally related AE grade ≥3: Fatigue” value (Total) of the same molecule?
Answer: 6 (4.1) n (%)

Question: And the “Causally related AE grade ≥3: Headache” value (Total)?
Answer: 1 (0.7) n (%)

Question: What about the “Causally related AE grade ≥3: Hyperglycemia” value (Total) of the same molecule?
Answer: 0 n (%)

Question: What about the “Causally related AE grade ≥3: Hypertension” value (Total) of the same molecule?
Answer: 2 (1.4) n (%)

Question: And the “Causally related AE grade ≥3: Hypophosphatemia” value (Total)?
Answer: 0 n (%)

Question: What about the “Causally related AE grade ≥3: Insomnia” value (Total) of the same molecule?
Answer: 1 (0.7) n (%)

Question: What about the “Causally related AE grade ≥3: Lipase increased” value (Total) of the same molecule?
Answer: 0 n (%)

Question: What about the “Causally related AE grade ≥3: Lymphocyte count decreased” value (Total) of the same molecule?
Answer: 1 (0.7) n (%)

Question: What about the “Causally related AE grade ≥3: Myositis” value (Total) of the same molecule?
Answer: 0 n (%)

Question: What about the “Causally related AE grade ≥3: Nausea” value (Total) of the same molecule?
Answer: 1 (0.7) n (%)

Question: And the “Causally related AE grade ≥3: Neutrophil count decreased” value (Total)?
Answer: 0 n (%)

Question: What about the “Causally related AE grade ≥3: Obliterative bronchiolitis” value (Total) of the same molecule?
Answer: 0 n (%)

Question: And the “Causally related AE grade ≥3: Rash” value (Total)?
Answer: 0 n (%)

Question: And the “Causally related AE grade ≥3: Sudden death” value (Total)?
Answer: 1 (0.7) n (%)

Question: And the “Causally related AE grade ≥3: Type I diabetes mellitus” value (Total)?
Answer: 0 n (%)

Question: What about the “Causally related AE grade ≥3: Vomiting” value (Total) of the same molecule?
Answer: 2 (1.4) n (%)

Question: What about the “≥Grade 3 causally related AE” value (Total) of the same molecule?
Answer: 19 (12.9) n (%)

Question: And the “Treatment-related AEs of grade 3 or greater severity, patients” value (all tumor cohorts)?
Answer: 12.9%

Question: What about the “Causally related AE grade ≥3: ALT increased” value (mCRPC IO-naïve) of the same molecule?
Answer: 0 n (%)

Question: What about the “Causally related AE grade ≥3: Abdominal pain” value (mCRPC IO-naïve) of the same molecule?
Answer: 1 (1.5) n (%)

Question: And the “Causally related AE grade ≥3: Anemia” value (mCRPC IO-naïve)?
Answer: 3 (4.6) n (%)

Question: And the “Causally related AE grade ≥3: Arthralgia” value (mCRPC IO-naïve)?
Answer: 1 (1.5) n (%)

Question: And the “Causally related AE grade ≥3: Blood creatinine increased” value (mCRPC IO-naïve)?
Answer: 0 n (%)

Question: And the “Causally related AE grade ≥3: CRP increased” value (mCRPC IO-naïve)?
Answer: 1 (1.5) n (%)

Question: What about the “Causally related AE grade ≥3: Dermatitis psoriasiform” value (mCRPC IO-naïve) of the same molecule?
Answer: 0 n (%)

Question: And the “Causally related AE grade ≥3: Diarrhea” value (mCRPC IO-naïve)?
Answer: 0 n (%)

Question: And the “Causally related AE grade ≥3: Dizziness” value (mCRPC IO-naïve)?
Answer: 0 n (%)

Question: What about the “Causally related AE grade ≥3: Dyspnea” value (mCRPC IO-naïve) of the same molecule?
Answer: 0 n (%)

Question: What about the “Causally related AE grade ≥3: Fatigue” value (mCRPC IO-naïve) of the same molecule?
Answer: 1 (1.5) n (%)

Question: What about the “Causally related AE grade ≥3: Headache” value (mCRPC IO-naïve) of the same molecule?
Answer: 1 (1.5) n (%)

Question: And the “Causally related AE grade ≥3: Hyperglycemia” value (mCRPC IO-naïve)?
Answer: 0 n (%)

Question: What about the “Causally related AE grade ≥3: Hypertension” value (mCRPC IO-naïve) of the same molecule?
Answer: 0 n (%)

Question: And the “Causally related AE grade ≥3: Hypophosphatemia” value (mCRPC IO-naïve)?
Answer: 0 n (%)

Question: What about the “Causally related AE grade ≥3: Insomnia” value (mCRPC IO-naïve) of the same molecule?
Answer: 1 (1.5) n (%)

Question: And the “Causally related AE grade ≥3: Lipase increased” value (mCRPC IO-naïve)?
Answer: 0 n (%)

Question: And the “Causally related AE grade ≥3: Lymphocyte count decreased” value (mCRPC IO-naïve)?
Answer: 0 n (%)

Question: And the “Causally related AE grade ≥3: Myositis” value (mCRPC IO-naïve)?
Answer: 0 n (%)

Question: What about the “Causally related AE grade ≥3: Nausea” value (mCRPC IO-naïve) of the same molecule?
Answer: 1 (1.5) n (%)

Question: And the “Causally related AE grade ≥3: Neutrophil count decreased” value (mCRPC IO-naïve)?
Answer: 0 n (%)

Question: What about the “Causally related AE grade ≥3: Obliterative bronchiolitis” value (mCRPC IO-naïve) of the same molecule?
Answer: 0 n (%)

Question: And the “Causally related AE grade ≥3: Rash” value (mCRPC IO-naïve)?
Answer: 0 n (%)

Question: What about the “Causally related AE grade ≥3: Sudden death” value (mCRPC IO-naïve) of the same molecule?
Answer: 0 n (%)

Question: What about the “Causally related AE grade ≥3: Type I diabetes mellitus” value (mCRPC IO-naïve) of the same molecule?
Answer: 0 n (%)

Question: What about the “Causally related AE grade ≥3: Vomiting” value (mCRPC IO-naïve) of the same molecule?
Answer: 1 (1.5) n (%)

Question: What about the “≥Grade 3 causally related AE” value (mCRPC IO-naïve) of the same molecule?
Answer: 9 (13.8) n (%)

Question: And the Tolerability (monotherapy and in combination with durvalumab, all patients)?
Answer: well tolerated
